# According to ChEMBL document CHEMBL4689842, “EUbOPEN Chemogenomics Library wave 1” (2021):
# System: HEK-293T
# Assay: Multiplex assay against HEK293T;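 as to Population Tubulin-Different-Phenotype (%): share of the cells with healthy nuclei that show this phenotype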
# Assay type: toxicity, cell-based
# Conditions: human
# Summary of the method: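 Per cents of healthy-nucleus cells form the tubulin, mitochondrial-mass and membrane-permeability phenotype values. Live cells were stained at seeding with Hoechst33342, BioTracker Green Microtubule Cytoskeleton Dye, MitoTracker Red and Annexin V Alexa Fluor 680. After compound addition they were imaged on a CQ1 microscope at 37°C and 5% CO2, and CellPathfinder machine-learning gating split them into Hoechst high-intensity objects or normal cells, normal cells into healthy, pyknosed or fragmented nuclei, and pyknosed cells into mitotic or apoptotic.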
# [1] = 12 h, 1 µM, compound concentration 1 uM, replicate 1
# [2] = 12 h, 1 µM, compound concentration 1 uM, replicate 2
# [3] = 12 h, 10 µM, compound concentration 10 uM, replicate 1
# [4] = 12 h, 10 µM, compound concentration 10 uM, replicate 2
# [5] = 24 h, 1 µM, compound concentration 1 uM, replicate 1
# [6] = 24 h, 1 µM, compound concentration 1 uM, replicate 2
# [7] = 24 h, 10 µM, compound concentration 10 uM, replicate 1
# [8] = 24 h, 10 µM, compound concentration 10 uM, replicate 2
# [9] = 48 h, 1 µM, compound concentration 1 uM, replicate 1
# [10] = 48 h, 1 µM, compound concentration 1 uM, replicate 2
# [11] = 48 h, 10 µM, compound concentration 10 uM, replicate 1
# [12] = 48 h, 10 µM, compound concentration 10 uM, replicate 2
smiles,measurement,setting,value
Cc1cn(-c2cc(NC(=O)c3ccc(C)c(Nc4nccc(-c5cccnc5)n4)c3)cc(C(F)(F)F)c2)cn1 [NILOTINIB],Population Apoptotic (%),[1],65%
same,Population Fragmented Nuclei (%),[1],10%
same,Population Hoechst High Intensity Objects (%),[1],17%
same,Population Membrane Permeable-Phenotype (%),[1],2%
same,Population Mitochondria Different-Phenotype (%),[1],92%
same,Population Mitotic Cells (%),[1],34%
same,Population Normal (%),[1],82%
same,Population Pyknosed Nuclei (%),[1],51%
same,Population Tubulin-Different-Phenotype (%),[1],98%
same,Total Cell Count,[1],215
same,Population Apoptotic (%),[2],21%
same,Population Fragmented Nuclei (%),[2],7%
same,Population Healthy Nuclei (%),[2],37%
same,Population Hoechst High Intensity Objects (%),[2],6%
same,Population Membrane Permeable-Phenotype (%),[2],10%
same,Population Mitochondria Different-Phenotype (%),[2],10%
same,Population Mitotic Cells (%),[2],78%
same,Population Normal (%),[2],93%
same,Population Pyknosed Nuclei (%),[2],55%
same,Population Tubulin-Different-Phenotype (%),[2],15%
same,Total Cell Count,[2],164
same,Population Apoptotic (%),[3],91%
same,Population Fragmented Nuclei (%),[3],54%
same,Population Healthy Nuclei (%),[3],12%
same,Population Hoechst High Intensity Objects (%),[3],48%
same,Population Membrane Permeable-Phenotype (%),[3],6%
same,Population Mitochondria Different-Phenotype (%),[3],61%
same,Population Mitotic Cells (%),[3],8%
same,Population Normal (%),[3],51%
same,Population Pyknosed Nuclei (%),[3],32%
same,Population Tubulin-Different-Phenotype (%),[3],59%
same,Total Cell Count,[3],738
same,Population Apoptotic (%),[4],38%
same,Population Fragmented Nuclei (%),[4],9%
same,Population Healthy Nuclei (%),[4],32%
same,Population Hoechst High Intensity Objects (%),[4],3%
same,Population Membrane Permeable-Phenotype (%),[4],3%
same,Population Mitochondria Different-Phenotype (%),[4],71%
same,Population Mitotic Cells (%),[4],62%
same,Population Normal (%),[4],96%
same,Population Pyknosed Nuclei (%),[4],57%
same,Population Tubulin-Different-Phenotype (%),[4],80%
same,Total Cell Count,[4],179
same,Population Apoptotic (%),[5],69%
same,Population Fragmented Nuclei (%),[5],14%
same,Population Healthy Nuclei (%),[5],39%
same,Population Hoechst High Intensity Objects (%),[5],15%
same,Population Membrane Permeable-Phenotype (%),[5],1%
same,Population Mitochondria Different-Phenotype (%),[5],98%
same,Population Mitotic Cells (%),[5],30%
same,Population Normal (%),[5],84%
same,Population Pyknosed Nuclei (%),[5],46%
same,Population Tubulin-Different-Phenotype (%),[5],94%
same,Total Cell Count,[5],213
same,Population Apoptotic (%),[6],18%
same,Population Fragmented Nuclei (%),[6],7%
same,Population Healthy Nuclei (%),[6],56%
same,Population Hoechst High Intensity Objects (%),[6],4%
same,Population Membrane Permeable-Phenotype (%),[6],8%
same,Population Mitochondria Different-Phenotype (%),[6],23%
same,Population Mitotic Cells (%),[6],81%
same,Population Normal (%),[6],95%
same,Population Pyknosed Nuclei (%),[6],35%
same,Population Tubulin-Different-Phenotype (%),[6],38%
same,Total Cell Count,[6],212
same,Population Apoptotic (%),[7],87%
same,Population Fragmented Nuclei (%),[7],64%
same,Population Healthy Nuclei (%),[7],11%
same,Population Hoechst High Intensity Objects (%),[7],50%
same,Population Membrane Permeable-Phenotype (%),[7],1%
same,Population Mitochondria Different-Phenotype (%),[7],50%
same,Population Mitotic Cells (%),[7],12%
same,Population Normal (%),[7],49%
same,Population Pyknosed Nuclei (%),[7],24%
same,Population Tubulin-Different-Phenotype (%),[7],51%
same,Total Cell Count,[7],958
same,Population Apoptotic (%),[8],41%
same,Population Fragmented Nuclei (%),[8],5%
same,Population Healthy Nuclei (%),[8],57%
same,Population Hoechst High Intensity Objects (%),[8],2%
same,Population Membrane Permeable-Phenotype (%),[8],5%
same,Population Mitochondria Different-Phenotype (%),[8],68%
same,Population Mitotic Cells (%),[8],58%
same,Population Normal (%),[8],97%
same,Population Pyknosed Nuclei (%),[8],36%
same,Population Tubulin-Different-Phenotype (%),[8],85%
same,Total Cell Count,[8],209
same,Population Apoptotic (%),[9],64%
same,Population Fragmented Nuclei (%),[9],17%
same,Population Healthy Nuclei (%),[9],31%
same,Population Hoechst High Intensity Objects (%),[9],19%
same,Population Membrane Permeable-Phenotype (%),[9],1%
same,Population Mitochondria Different-Phenotype (%),[9],88%
same,Population Mitotic Cells (%),[9],36%
same,Population Normal (%),[9],80%
same,Population Pyknosed Nuclei (%),[9],50%
same,Population Tubulin-Different-Phenotype (%),[9],85%
same,Total Cell Count,[9],244
same,Population Apoptotic (%),[10],16%
same,Population Fragmented Nuclei (%),[10],4%
same,Population Healthy Nuclei (%),[10],80%
same,Population Hoechst High Intensity Objects (%),[10],3%
same,Population Membrane Permeable-Phenotype (%),[10],9%
same,Population Mitochondria Different-Phenotype (%),[10],9%
same,Population Mitotic Cells (%),[10],83%
same,Population Normal (%),[10],96%
same,Population Pyknosed Nuclei (%),[10],14%
same,Population Tubulin-Different-Phenotype (%),[10],38%
same,Total Cell Count,[10],337
same,Population Apoptotic (%),[11],84%
same,Population Fragmented Nuclei (%),[11],64%
same,Population Healthy Nuclei (%),[11],14%
same,Population Hoechst High Intensity Objects (%),[11],52%
same,Population Membrane Permeable-Phenotype (%),[11],0%
same,Population Mitochondria Different-Phenotype (%),[11],34%
same,Population Mitotic Cells (%),[11],15%
same,Population Normal (%),[11],47%
same,Population Pyknosed Nuclei (%),[11],20%
same,Population Tubulin-Different-Phenotype (%),[11],32%
same,Total Cell Count,[11],1138
same,Population Apoptotic (%),[12],41%
same,Population Fragmented Nuclei (%),[12],7%
same,Population Healthy Nuclei (%),[12],69%
same,Population Hoechst High Intensity Objects (%),[12],1%
same,Population Membrane Permeable-Phenotype (%),[12],1%
same,Population Mitochondria Different-Phenotype (%),[12],61%
same,Population Mitotic Cells (%),[12],58%
same,Population Normal (%),[12],98%
same,Population Pyknosed Nuclei (%),[12],23%
same,Population Tubulin-Different-Phenotype (%),[12],84%
same,Total Cell Count,[12],290
CN1CCN(C(=O)C(C)(C)c2ccc(C(=O)Nc3cn4cc(-c5cc(C(C)(C)C)cc(C(C)(C)C)c5)ccc4n3)cc2)CC1 [T3-CLK-N],Population Apoptotic (%),[1],14%
same,Population Fragmented Nuclei (%),[1],15%
same,Population Healthy Nuclei (%),[1],58%
same,Population Hoechst High Intensity Objects (%),[1],12%
same,Population Membrane Permeable-Phenotype (%),[1],5%
same,Population Mitochondria Different-Phenotype (%),[1],7%
same,Population Mitotic Cells (%),[1],85%
same,Population Normal (%),[1],87%
same,Population Pyknosed Nuclei (%),[1],25%
same,Population Tubulin-Different-Phenotype (%),[1],9%
same,Total Cell Count,[1],642
same,Population Apoptotic (%),[2],10%
same,Population Fragmented Nuclei (%),[2],6%
same,Population Healthy Nuclei (%),[2],84%
same,Population Hoechst High Intensity Objects (%),[2],2%
same,Population Membrane Permeable-Phenotype (%),[2],4%
same,Population Mitochondria Different-Phenotype (%),[2],13%
same,Population Mitotic Cells (%),[2],89%
same,Population Normal (%),[2],97%
same,Population Pyknosed Nuclei (%),[2],9%
same,Population Tubulin-Different-Phenotype (%),[2],21%
same,Total Cell Count,[2],1407
same,Population Apoptotic (%),[3],21%
same,Population Fragmented Nuclei (%),[3],16%
same,Population Healthy Nuclei (%),[3],46%
same,Population Hoechst High Intensity Objects (%),[3],18%
same,Population Membrane Permeable-Phenotype (%),[3],11%
same,Population Mitochondria Different-Phenotype (%),[3],13%
same,Population Mitotic Cells (%),[3],78%
same,Population Normal (%),[3],81%
same,Population Pyknosed Nuclei (%),[3],36%
same,Population Tubulin-Different-Phenotype (%),[3],30%
same,Total Cell Count,[3],631
same,Population Apoptotic (%),[4],23%
same,Population Fragmented Nuclei (%),[4],3%
same,Population Healthy Nuclei (%),[4],80%
same,Population Hoechst High Intensity Objects (%),[4],4%
same,Population Membrane Permeable-Phenotype (%),[4],4%
same,Population Mitochondria Different-Phenotype (%),[4],26%
same,Population Mitotic Cells (%),[4],76%
same,Population Normal (%),[4],95%
same,Population Pyknosed Nuclei (%),[4],15%
same,Population Tubulin-Different-Phenotype (%),[4],63%
same,Total Cell Count,[4],884
same,Population Apoptotic (%),[5],16%
same,Population Fragmented Nuclei (%),[5],12%
same,Population Healthy Nuclei (%),[5],76%
same,Population Hoechst High Intensity Objects (%),[5],10%
same,Population Membrane Permeable-Phenotype (%),[5],14%
same,Population Mitochondria Different-Phenotype (%),[5],5%
same,Population Mitotic Cells (%),[5],83%
same,Population Normal (%),[5],89%
same,Population Pyknosed Nuclei (%),[5],10%
same,Population Tubulin-Different-Phenotype (%),[5],19%
same,Total Cell Count,[5],686
same,Population Apoptotic (%),[6],4%
same,Population Fragmented Nuclei (%),[6],10%
same,Population Healthy Nuclei (%),[6],84%
same,Population Hoechst High Intensity Objects (%),[6],4%
same,Population Membrane Permeable-Phenotype (%),[6],9%
same,Population Mitochondria Different-Phenotype (%),[6],8%
same,Population Mitotic Cells (%),[6],95%
same,Population Normal (%),[6],95%
same,Population Pyknosed Nuclei (%),[6],5%
same,Population Tubulin-Different-Phenotype (%),[6],40%
same,Total Cell Count,[6],1792
same,Population Apoptotic (%),[7],27%
same,Population Fragmented Nuclei (%),[7],20%
same,Population Healthy Nuclei (%),[7],46%
same,Population Hoechst High Intensity Objects (%),[7],21%
same,Population Membrane Permeable-Phenotype (%),[7],8%
same,Population Mitochondria Different-Phenotype (%),[7],23%
same,Population Mitotic Cells (%),[7],72%
same,Population Normal (%),[7],78%
same,Population Pyknosed Nuclei (%),[7],33%
same,Population Tubulin-Different-Phenotype (%),[7],56%
same,Total Cell Count,[7],614
same,Population Apoptotic (%),[8],17%
same,Population Fragmented Nuclei (%),[8],4%
same,Population Healthy Nuclei (%),[8],88%
same,Population Hoechst High Intensity Objects (%),[8],3%
same,Population Membrane Permeable-Phenotype (%),[8],7%
same,Population Mitochondria Different-Phenotype (%),[8],37%
same,Population Mitotic Cells (%),[8],82%
same,Population Normal (%),[8],96%
same,Population Pyknosed Nuclei (%),[8],6%
same,Population Tubulin-Different-Phenotype (%),[8],82%
same,Total Cell Count,[8],947
